Measurements reported in ChEMBL document CHEMBL6078622, “Enhancing outer membrane permeability of tetracycline antibiotics in P. aeruginosa using TOB-CIP conjugates” (RSC Med Chem, 2024).
Activity calls are given as the source filed them. The rule behind the calls is not given here.

What was measured:
Pseudomonas aeruginosa [1] = assay: Synergistic antibacterial activity against Pseudomonas aeruginosa PA100036 assessed as fractional inhibitory concentration index in presence of doxycycline by checkerboard assay; assay type: functional
Pseudomonas aeruginosa [2] = assay: Synergistic antibacterial activity against Pseudomonas aeruginosa PA259 assessed as fold change in minocycline MIC by CLSI based broth-microdilution method relative to minocycline alone; assay type: functional
Pseudomonas aeruginosa [3] = assay: Antibacterial activity against Pseudomonas aeruginosa PA095 assessed as doxycycline MIC by CLSI based broth-microdilution method; assay type: functional
Pseudomonas aeruginosa [4] = assay: Synergistic antibacterial activity against Pseudomonas aeruginosa PAO1 assessed as fold change in doxycycline MIC by checkerboard analysis relative to doxycycline alone; assay type: functional
Pseudomonas aeruginosa [5] = assay: Synergistic antibacterial activity against Pseudomonas aeruginosa PA259 assessed as fractional inhibitory concentration index in presence of minocycline by checkerboard assay; assay type: functional
Pseudomonas aeruginosa [6] = assay: Synergistic antibacterial activity against Pseudomonas aeruginosa PA200 assessed as fold change in minocycline MIC by CLSI based broth-microdilution method relative to minocycline alone; assay type: functional
Pseudomonas aeruginosa [7] = assay: Synergistic antibacterial activity against Pseudomonas aeruginosa PA114228 in presence of doxycycline by checkerboard assay; assay type: functional
Pseudomonas aeruginosa [8] = assay: Synergistic antibacterial activity against Pseudomonas aeruginosa PA101243 assessed as fractional inhibitory concentration index in presence of minocycline by checkerboard assay; assay type: functional
Escherichia = assay: Synergistic antibacterial activity against Escherichia 107115 assessed as fold change in minocycline MIC by CLSI based broth-microdilution method relative to minocycline alone; assay type: functional
Method in brief: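 Checkerboard combination assay against E. coli EC107115 (MDR) and EC94474 (colistin-resistant), run in biological duplicates; the fold change is the tetracycline MIC in combination relative to its MIC alone.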

Pseudomonas aeruginosa [9] = assay: Synergistic antibacterial activity against Pseudomonas aeruginosa PA200 assessed as fractional inhibitory concentration index in presence of tigecycline by checkerboard assay; assay type: functional
Pseudomonas aeruginosa [10] = assay: Synergistic antibacterial activity against Pseudomonas aeruginosa PA114228 assessed as fold change in minocycline MIC by CLSI based broth-microdilution method relative to minocycline alone; assay type: functional
Pseudomonas aeruginosa [11] = assay: Synergistic antibacterial activity against Pseudomonas aeruginosa PA101243 assessed as fractional inhibitory concentration index in presence of eravacycline by checkerboard assay; assay type: functional
Pseudomonas aeruginosa [12] = assay: Synergistic antibacterial activity against Pseudomonas aeruginosa PA264 assessed as fold change in doxycycline MIC by CLSI based broth-microdilution method relative to doxycycline alone; assay type: functional
Pseudomonas aeruginosa [13] = assay: Synergistic antibacterial activity against Pseudomonas aeruginosa PA262 assessed as fractional inhibitory concentration index in presence of minocycline by checkerboard assay; assay type: functional
Pseudomonas aeruginosa [14] = assay: Antibacterial activity against Pseudomonas aeruginosa PA259 assessed as minocycline MIC by CLSI based broth-microdilution method; assay type: functional
Pseudomonas aeruginosa [15] = assay: Synergistic antibacterial activity against Pseudomonas aeruginosa PA200 in presence of doxycycline by checkerboard assay; assay type: functional
Pseudomonas aeruginosa [16] = assay: Synergistic antibacterial activity against Pseudomonas aeruginosa PA101243 in presence of doxycycline by checkerboard assay; assay type: functional
Pseudomonas aeruginosa [17] = assay: Synergistic antibacterial activity against Pseudomonas aeruginosa PA114228 assessed as fold change in tigecycline MIC by CLSI based broth-microdilution method relative to tigecycline alone; assay type: functional
Pseudomonas aeruginosa [18] = assay: Antibacterial activity against Pseudomonas aeruginosa PA114228 assessed as tigecycline MIC by CLSI based broth-microdilution method; assay type: functional
Pseudomonas aeruginosa [19] = assay: Synergistic antibacterial activity against Pseudomonas aeruginosa PA200 assessed as fractional inhibitory concentration index in presence of minocycline by checkerboard assay; assay type: functional
Pseudomonas aeruginosa [20] = assay: Synergistic antibacterial activity against Pseudomonas aeruginosa PA259 in presence of tigecycline by checkerboard assay; assay type: functional
Pseudomonas aeruginosa [21] = assay: Synergistic antibacterial activity against Pseudomonas aeruginosa PA101243 in presence of minocycline by checkerboard assay; assay type: functional
Pseudomonas aeruginosa [22] = assay: Synergistic antibacterial activity against Pseudomonas aeruginosa PAO1 assessed as fold change in tigecycline MIC by checkerboard analysis relative to Tigecycline alone; assay type: functional
Pseudomonas aeruginosa [23] = assay: Synergistic antibacterial activity against Pseudomonas aeruginosa PA259 assessed as fold change in doxycycline MIC by CLSI based broth-microdilution method relative to doxycycline alone; assay type: functional
Pseudomonas aeruginosa [24] = assay: Antibacterial activity against Pseudomonas aeruginosa PA262 assessed as inhibition of visible bacterial growth by CLSI based broth-microdilution method; assay type: functional
Pseudomonas aeruginosa [25] = assay: Synergistic antibacterial activity against Pseudomonas aeruginosa PA200 in presence of minocycline by checkerboard assay; assay type: functional
Pseudomonas aeruginosa [26] = assay: Synergistic antibacterial activity against Pseudomonas aeruginosa PAO1 assessed as fold change in eravacycline MIC by checkerboard analysis relative to eravacycline alone; assay type: functional
Pseudomonas aeruginosa [27] = assay: Synergistic antibacterial activity against Pseudomonas aeruginosa PA262 in presence of minocycline by checkerboard assay; assay type: functional
Pseudomonas aeruginosa [28] = assay: Antibacterial activity against Pseudomonas aeruginosa PA200 assessed as eravacycline MIC by CLSI based broth-microdilution method; assay type: functional
Pseudomonas aeruginosa [29] = assay: Synergistic antibacterial activity against Pseudomonas aeruginosa PA095 assessed as fold change in tigecycline MIC by CLSI based broth-microdilution method relative to tigecycline alone; assay type: functional
Pseudomonas aeruginosa [30] = assay: Synergistic antibacterial activity against Pseudomonas aeruginosa PA114228 assessed as fractional inhibitory concentration index in presence of doxycycline by checkerboard assay; assay type: functional
Pseudomonas aeruginosa [31] = assay: Antibacterial activity against Pseudomonas aeruginosa PAO1 assessed as inhibition of bacterial growth by measuring fold change in MIC in presence of 25 % fetal bovine serum by CLSI protocol based assay; assay type: functional
Pseudomonas aeruginosa [32] = assay: Synergistic antibacterial activity against Pseudomonas aeruginosa PA100036 in presence of tigecycline by checkerboard assay; assay type: functional
Pseudomonas aeruginosa [33] = assay: Synergistic antibacterial activity against Pseudomonas aeruginosa PA259 in presence of eravacycline by checkerboard assay; assay type: functional
Pseudomonas aeruginosa [34] = assay: Antibacterial activity against Pseudomonas aeruginosa PA114228 assessed as minocycline MIC by CLSI based broth-microdilution method; assay type: functional
Pseudomonas aeruginosa [35] = assay: Synergistic antibacterial activity against Pseudomonas aeruginosa PA100036 in presence of doxycycline by checkerboard assay; assay type: functional
Pseudomonas aeruginosa [36] = assay: Antibacterial activity against Pseudomonas aeruginosa PA200 assessed as inhibition of visible bacterial growth by CLSI based broth-microdilution method; assay type: functional
Pseudomonas aeruginosa [37] = assay: Antibacterial activity against Pseudomonas aeruginosa PA101243 assessed as inhibition of visible bacterial growth by CLSI based broth-microdilution method; assay type: functional
Pseudomonas aeruginosa [38] = assay: Antibacterial activity against Pseudomonas aeruginosa PA264 assessed as reduction in bacterial load incubated for 2 hrs in presence of eravacycline by time kill assay; assay type: functional, organism-based
Pseudomonas aeruginosa [39] = assay: Synergistic antibacterial activity against Pseudomonas aeruginosa PA100036 assessed as fold change in minocycline MIC by CLSI based broth-microdilution method relative to minocycline alone; assay type: functional
Pseudomonas aeruginosa [40] = assay: Antibacterial activity against Pseudomonas aeruginosa PA262 assessed as eravacycline MIC by CLSI based broth-microdilution method; assay type: functional
Pseudomonas aeruginosa [41] = assay: Synergistic antibacterial activity against Pseudomonas aeruginosa PA114228 assessed as fold change in eravacycline MIC by CLSI based broth-microdilution method relative to eravacycline alone; assay type: functional
Pseudomonas aeruginosa [42] = assay: Synergistic antibacterial activity against Pseudomonas aeruginosa PA100036 in presence of eravacycline by checkerboard assay; assay type: functional
Pseudomonas aeruginosa [43] = assay: Antibacterial activity against Pseudomonas aeruginosa PA100036 assessed as eravacycline MIC by CLSI based broth-microdilution method; assay type: functional

MIC (Pseudomonas aeruginosa [3]): 4 µg/mL
MIC (Pseudomonas aeruginosa [7]): 8 µg/mL
MIC (Pseudomonas aeruginosa [14]): 0.25 µg/mL
MIC (Pseudomonas aeruginosa [15]): 8 µg/mL
MIC (Pseudomonas aeruginosa [16]): 8 µg/mL
MIC (Pseudomonas aeruginosa [18]): 16 µg/mL
MIC (Pseudomonas aeruginosa [20]): 8 µg/mL
MIC (Pseudomonas aeruginosa [21]): 8 µg/mL
MIC (Pseudomonas aeruginosa [24]): > 128 µg/mL
MIC (Pseudomonas aeruginosa [25]): 8 µg/mL
MIC (Pseudomonas aeruginosa [27]): 8 µg/mL
MIC (Pseudomonas aeruginosa [28]): 0.031 µg/mL
MIC (Pseudomonas aeruginosa [32]): 8 µg/mL
MIC (Pseudomonas aeruginosa [33]): 8 µg/mL
MIC (Pseudomonas aeruginosa [34]): 64 µg/mL
MIC (Pseudomonas aeruginosa [35]): 8 µg/mL
MIC (Pseudomonas aeruginosa [36]): 32 µg/mL
MIC (Pseudomonas aeruginosa [37]): > 128 µg/mL
MIC (Pseudomonas aeruginosa [40]): 1 µg/mL
MIC (Pseudomonas aeruginosa [42]): 8 µg/mL
MIC (Pseudomonas aeruginosa [43]): 0.125 µg/mL
Compound: Cl.Cl.Cl.Cl.Cl.Cl.NC[C@H]1O[C@H](O[C@H]2[C@H](OCCCCCCCCCCCCNC(=O)c3cn(C4CC4)c4cc(N5CCNCC5)c(F)cc4c3=O)[C@@H](O[C@H]3O[C@H](CO)[C@@H](O)[C@H](N)[C@H]3O)[C@H](N)C[C@@H]2N)[C@H](N)C[C@@H]1O
fractional inhibitory concentration index (FICI) (Pseudomonas aeruginosa [1]): 0.004
fold change (FC) (Pseudomonas aeruginosa [2]): 512
fold change (FC) (Pseudomonas aeruginosa [4]): 64
fractional inhibitory concentration index (FICI) (Pseudomonas aeruginosa [5]): 0.002
fold change (FC) (Pseudomonas aeruginosa [6]): 64
fractional inhibitory concentration index (FICI) (Pseudomonas aeruginosa [8]): 0.25
fold change (FC) (Escherichia): 32
fractional inhibitory concentration index (FICI) (Pseudomonas aeruginosa [9]): 0.187
fold change (FC) (Pseudomonas aeruginosa [10]): 512
fractional inhibitory concentration index (FICI) (Pseudomonas aeruginosa [11]): 0.625
fold change (FC) (Pseudomonas aeruginosa [12]): 16
fractional inhibitory concentration index (FICI) (Pseudomonas aeruginosa [13]): 0.008
fold change (FC) (Pseudomonas aeruginosa [17]): 128
fractional inhibitory concentration index (FICI) (Pseudomonas aeruginosa [19]): 0.312
fold change (FC) (Pseudomonas aeruginosa [22]): 64
fold change (FC) (Pseudomonas aeruginosa [23]): 128
fold change (FC) (Pseudomonas aeruginosa [26]): 64
fold change (FC) (Pseudomonas aeruginosa [29]): 2
fractional inhibitory concentration index (FICI) (Pseudomonas aeruginosa [30]): 0.004
fold change (FC) (Pseudomonas aeruginosa [31]): 128
Activity (Pseudomonas aeruginosa [38]): Active
fold change (FC) (Pseudomonas aeruginosa [39]): 256
fold change (FC) (Pseudomonas aeruginosa [41]): 256
